Results published in PMC3064895 (Cancer Chemotherapy and Pharmacology, 2010).
“And” between values parts separate entries of the source, which are not always exact repeats. Equal entries are not always repeated. “Also recorded” adds a separate entry of the source.

How the values were obtained:
[1] = observational study by Schmidinger et al.; cited from earlier work
[2] = QT/QTc interval on 12-lead Holter ECG; type: in vivo, patients with advanced cancer
[3] = Safety: adverse events by NCI-CTCAE v3.0; type: in vivo, patients with advanced cancer
Outline: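 Patients with advanced cancer took the oral kinase inhibitor at 400 mg bid, continuously, in 28-day cycles. Safety, including laboratory tests, was checked at screening, at baseline and on day 1 of each cycle. Treatment-emergent AEs were graded by NCI-CTCAE v3.0 for incidence, severity, seriousness and drug relationship, and summarized descriptively for all patients with ≥1 dose.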

[4] = Plasma pharmacokinetics at steady state of sorafenib; type: in vivo, patients with advanced cancer; conditions: for AUC / Cmax: geometric mean (% CV); for AUC: AUC(0–12), n = 14; for Cmax: C max
[5] = over 12-h period, Day 1 of cycle 2
[6] = over 12-h period, Day 1 of cycle 2, listed as Sorafenib
[7] = human, plasma, oral, 400 mg, plasma, Day 1 of cycle 2, sorafenib 400 mg bid
[8] = human, plasma, oral, 400 mg, plasma, Day 1 of cycle 5, sorafenib 400 mg bid
[9] = plasma, Day 1 of cycle 2, sorafenib 400 mg bid
[10] = plasma, Day 1 of cycle 5, sorafenib 400 mg bid

CNC(=O)c1cc(Oc2ccc(NC(=O)Nc3ccc(Cl)c(C(F)(F)F)c3)cc2)ccn1 [sorafenib]
Incidence of ≥10 LVEF(%) reduction [1]: 5% | Mean (SD) change from baseline in QTcB ([2]; 2 h post-dose, Day 1 of cycle 2): 0.5 (18.0) ms | Mean (SD) change from baseline in QTcB ([2]; 4 h post-dose, Day 1 of cycle 2): 2.0 (20.2) ms | Mean (SD) change from baseline in QTcB ([2]; 6 h post-dose, Day 1 of cycle 2): 1.6 (17.3) ms | Mean (SD) change from baseline in QTcB ([2]; 8 h post-dose, Day 1 of cycle 2): 0.2 (16.1) ms | Mean (SD) change from baseline in QTcB ([2]; 12 h post-dose, Day 1 of cycle 2): 2.9 (17.2) ms | Mean (SD) change from baseline in QTcB ([2]; Pre-dose, Day 1 of cycle 2): 1.1 (18.3) ms | Patients with a QTcB or QTcF value >500 ms ([2]; at any time during the study): No patient | Mean (SD) change from baseline in QTcB ([2]; at t max, Day 1 of cycle 2): 4.2 ms and 4 ms | Mean (SD) change from baseline in QTcB ([2]; at t max, Day 1 of cycle 2, listed as Sorafenib): 4.2 (19.2) ms | Patients with a ≥60-ms change from baseline in QTcB or QTcF ([2]; during the study): no patient | Mean (SD) maximal change from baseline in QT [2, 5]: 32.9 (24.1) ms | Mean (SD) maximal change from baseline in QTcB [2, 5]: 16.4 ms and 16 ms | Mean (SD) maximal change from baseline in QTcF [2, 5]: 19.8 ms and 20 ms | Mean (SD) maximal change from baseline in QTcB [2, 6]: 16.4 (15.3) ms | Mean (SD) maximal change from baseline in QTcF [2, 6]: 19.8 (14.4) ms | Mean increases from baseline by time point, QTcB (range) ([2]; over 12 h, after 1 cycle): 0.2 to 2.9 ms | Mean increases from baseline by time point, QTcF (range) ([2]; over 12 h, after 1 cycle): 4.2 to 5.8 ms | QTcF value, individual patient ([2]; patient with maximum prolongation, after 1 cycle, baseline 396.7 ms): 446.3 ms | Alopecia, drug-related, Grade ≥3 ([3]; N = 53): 0 (0) n (%) | Alopecia, drug-related, all grades ([3]; N = 53): 13 (25) n (%) | Dermal change, drug-related, Grade ≥3 ([3]; N = 53): 0 (0) n (%) | Dermal change, drug-related, all grades ([3]; N = 53): 6 (11) n (%) | Dermatology—other, drug-related, Grade ≥3 ([3]; N = 53): 1 (2) n (%) | Dermatology—other, drug-related, all grades ([3]; N = 53): 7 (13) n (%) | Diarrhea, drug-related, Grade ≥3 ([3]; N = 53): 1 (2) n (%) | Diarrhea, drug-related, all grades ([3]; N = 53): 15 (28) n (%) | Fatigue, drug-related, Grade ≥3 ([3]; N = 53): 1 (2) n (%) | Fatigue, drug-related, all grades ([3]; N = 53): 8 (15) n (%) | Hand-foot skin reaction, drug-related, Grade ≥3 ([3]; N = 53): 6 (11) n (%) | Hand-foot skin reaction, drug-related, all grades ([3]; N = 53): 16 (30) n (%) | Hypertension, drug-related, Grade ≥3 ([3]; N = 53): 1 (2) n (%) | Hypertension, drug-related, all grades ([3]; N = 53): 6 (11) n (%) | Mucositis, drug-related, Grade ≥3 ([3]; N = 53): 1 (2) n (%) | Mucositis, drug-related, all grades ([3]; N = 53): 8 (15) n (%) | Nausea, drug-related, Grade ≥3 ([3]; N = 53): 0 (0) n (%) | Nausea, drug-related, all grades ([3]; N = 53): 7 (13) n (%) | Pain, extremity—limb, drug-related, Grade ≥3 ([3]; N = 53): 0 (0) n (%) | Pain, extremity—limb, drug-related, all grades ([3]; N = 53): 12 (23) n (%) | Patients discontinued from the study because of AEs ([3]; N = 53): Seven | Patients with dose reductions ([3]; N = 53): 43.4% | Patients with dose reductions because of treatment-emergent AEs ([3]; N = 53): 32.1% | Patients with drug-related treatment-emergent serious AEs ([3]; N = 53): 4% | Patients with treatment interruptions ([3]; N = 53): 75.5% | Patients with treatment interruptions because of treatment-emergent AEs ([3]; N = 53): 43.4% | Rash/desquamation, drug-related, Grade ≥3 ([3]; N = 53): 3 (6) n (%) | Rash/desquamation, drug-related, all grades ([3]; N = 53): 20 (38) n (%) | Sensory neuropathy, drug-related, Grade ≥3 ([3]; N = 53): 0 (0) n (%) | Sensory neuropathy, drug-related, all grades ([3]; N = 53): 7 (13) n (%) | Any drug-related adverse event, Grade ≥3 ([3]; N = 53, sorafenib 400 mg bid): 16 n (%) and 16 (30) n (%) | Any drug-related adverse event, all grades ([3]; N = 53, sorafenib 400 mg bid): 43 n (%) and 43 (81) n (%) | Deaths during the study or within 30 days of the last dose ([3]; all secondary to disease progression, considered unrelated to study drug): Seven | Discontinuations because of drug-related AEs ([3]; of the patients discontinued because of AEs): 3 patients | Tmax ([4]; human, plasma, oral, 400 mg): 2 h | AUC [4, 7]: 42800 ng·h/mL | AUC [4, 8]: 36000 ng·h/mL | Cmax [4, 7]: 5400 ng/mL | Cmax [4, 8]: 4300 ng/mL | AUCnorm, geometric mean (% CV) [4, 9]: 7.5 (48.4) kg h/L | C max,norm, geometric mean (% CV) [4, 9]: 1.0 (64.9) kg/L | C trough, geometric mean (% CV) [4, 9]: 4.1 (73.6) mg/L | C trough,norm, geometric mean (% CV) [4, 9]: 0.7 (85.4) kg/L | AUCnorm, geometric mean (% CV) [4, 10]: 6.3 (69.8) kg h/L | C max,norm, geometric mean (% CV) [4, 10]: 0.8 (72.5) kg/L | C trough, geometric mean (% CV) [4, 10]: 3.2 (73.8) mg/L | C trough,norm, geometric mean (% CV) [4, 10]: 0.6 (83.8) kg/L | t max, median (range) [4, 10]: 2.00 (0–8.05) h | Relationship between PK parameters (AUC(0–12), C max) and cardiovascular safety parameters (QT/QTc, LVEF, BP, HR) ([4]; sorafenib and its main metabolites, any time point, data not shown): No correlation; also recorded: No relationship was observed
